Results taken from the EternaBench riboswitch data.

Tested on: MS2 coat protein
Assay: apparent Kd, MS2 coat protein; higher = weaker binding; RNA-MaP array; FMN 200 µM where present
Summary of the method: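 Each design was made on Illumina sequencing-chip clusters by stalled E. coli RNA polymerase and titrated with SNAP-549-labelled MS2 coat protein from 0.7 or 1.5 nM, doubling to 3 µM, in the absence and then the presence of constant ligand. The buffer was 100 mM Tris-HCl pH 7.5, 80 mM KCl, 4 mM MgCl2, BSA, DTT, yeast tRNA and Tween-20. The apparent Kd is the median of filtered per-cluster fits of binding curves, with green signal normalised to red-channel RNA signal and control-cluster median Fmax.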

[1] = designed as: OFF switch for flavin mononucleotide, no ligand
[2] = ligand present: flavin mononucleotide, designed as: OFF switch for flavin mononucleotide
[3] = designed as: ON switch for flavin mononucleotide, no ligand
[4] = ligand present: flavin mononucleotide, designed as: ON switch for flavin mononucleotide

## GUGUACUGAGGAUAUGCUGGAAUCUAGCGAAGCUAGGUUCCACAUGAGGAUCACCCAUGUAGAAGGCGGUACAC
[1]
  apparent Kd: 34.2 nM
[2]
  apparent Kd: 13.7 nM

## AAGACUAGAGGAUAUACAUGAGGAUCACCCAUGUAACUGUCAGGUGACUGACGGAAAAGUAGAAGGCUAGUCAA
[1]
  apparent Kd: 16.6 nM
[2]
  apparent Kd: 20 nM

## AUUAUUAUAAAUUAAGGAAGAAUCAGAAGGCGUUACAUGAGGAUCACCCAUGUUUUGUAUAGUAACGAGGAUAUGAUAUGGAAA
[1]
  apparent Kd: 17.5 nM
[2]
  apparent Kd: 14 nM

## CCAGCGUAUGUGAGGAUAUGCUGGUCCUUGGAUCAGCAGAAGGCACAUGAGGAUCACCCAUGUGGAAUCGUUGG
[1]
  apparent Kd: 23.5 nM
[2]
  apparent Kd: 92.1 nM

## GGUGCAUGUGAGAAGGCGAUCAUGAAACAUGAUCGAGGAUAUCAUGUAAACAUGAGGAUCACCCAUGUAUGGGAAAAGUGCACC
[3]
  apparent Kd: 97.9 nM
[4]
  apparent Kd: 10.1 nM

## ACAUUUUAUGCAGGAUAUUGACAUAGGAUUAAACAAGAAGGGCAUUACAUGAGGAUCACCCAUGUUUUAUUGGUAUAUAAGUUC
[2]
  apparent Kd: 14 nM

## AUAAAACAUGAGGAUCACCCAUGUCAACAAAGUCGAGGAUAUGGGUAAAUAAAAUAAGAACCAGAAGGCGAAUAAU
[3]
  apparent Kd: 597 nM
[4]
  apparent Kd: 132 nM

## GGGUACAUCGGAGGAUAUCAUGUAAAUACAUGAGGAUCACCCAUGUCGAUGGAGACAUCGGAGAUUUAGAAGGCCGAUGUACCG
[3]
  apparent Kd: 158 nM
[4]
  apparent Kd: 201 nM

## GGAUAGGACAGAGGAUAUACGUGUUAGAGAUACUAGCAAAAUUUCCUCACAUGAGGAUCACCCAUGUAGAAGGCUGUCCUAUCG
[1]
  apparent Kd: 23.1 nM
[2]
  apparent Kd: 413 nM

## UGCUGUGUCAGAGGAUAUACACCUAUAAUCCAUUGCAAAUAGCGAUGGACAUGAGGAUCACCCAUGUAGAAGGCUGUCACAGCA
[1]
  apparent Kd: 214 nM
[2]
  apparent Kd: 647 nM

## GACCGUCACAGUUACCGGUUGAACGAGGAUAUGAUUACUGGGCCUGCACAUGAGGAUCACCCAUGUCAGAAGGCGUUCAGUCCC
[1]
  apparent Kd: 5.86 nM
[2]
  apparent Kd: 18.9 nM

## AGCGUGGUCCACUUGGACGCCUACGAGGAUAUCCUGUCACAUGAGGAUCACCCAUGUAGGCACACGGAGAAGGCGUAGACUUAA
[3]
  apparent Kd: 25.8 nM
[4]
  apparent Kd: 6.8 nM

## UUACUCAUGUAAGGAUAUGCAGCCGAAACGGCUGCAGAAGGUACUAUAAUACAUGAGGAUCACCCAUGUCUUUUUAAUUUAGAC
[3]
  apparent Kd: 51.2 nM
[4]
  apparent Kd: 78 nM

## AUAUAUAUAAGGUAGGAUAUACUAAAGUAAACAUGAGGAUCACCCAUGUAAAGAAAGAAACUCAUGUAGAAGGACCAUAUAUAUAU
[3]
  apparent Kd: 171 nM
[4]
  apparent Kd: 36.5 nM

## AUCAGCUCGUCAGGAUAUACGUCACUGCUUCGGCAGUGUGGUAAGAUCACAUGAGGAUCACCCAUGUAGAAGGGACGAGCUGAC
[1]
  apparent Kd: 13.6 nM
[2]
  apparent Kd: 237 nM

## CCGGAUAUGCAGGAUAUCGUAUCGGAAACGAUACGAGAAGGGUAUACAUGAGGAUCACCCAUGUGUCCUACCGG
[1]
  apparent Kd: 23 nM
[2]
  apparent Kd: 33.1 nM

## UUCAGCUCGUCAGGAUAUACGUCACUGCUUCGGCAGUGUGGUAAGAUCACAUGAGGAUCACCCAUGUAGAAGGGACGAGCUGAA
[1]
  apparent Kd: 12.5 nM
[2]
  apparent Kd: 254 nM

## UGUGUUAUCGGAGGAUAUCGAUAUCAAACAUGAGGAUCACCCAUGUUGAGGAUCACCCAUGUUCACGAGAAGGCCGGCGUACUC
[3]
  apparent Kd: 112 nM
[4]
  apparent Kd: 194 nM

## GUAGUGUAGUGAGGAUAUACGAGAUCGAUAGAUCGGCGAUCCAAUAAUACAUGAGGAUCACCCAUGUAGAAGGCACUUCACUAC
[1]
  apparent Kd: 7.26 nM
[2]
  apparent Kd: 98.8 nM

## CUAUCUUAUGAGAAGGCGAUCAUGAAACAUGAUCGAGGAUAUCAUGUAAACAUGAGGAUCACCCAUGUAUGGGUAUUAUGGUAG
[3]
  apparent Kd: 175 nM
[4]
  apparent Kd: 57.1 nM

## UGUCGGAGCAGAGGAUAUACAUGAGGAUCACCCAUGUAAUAAAGUGAAGCCUGGACACAGGCAAUGUAGAAGGCUGCUCCGACA
[1]
  apparent Kd: 12.7 nM
[2]
  apparent Kd: 87.9 nM

## GUCAGCUCGUGAGGAUAUACAUGUGCUGGAGACAGCAUUAAAUAAUUCACAUGAGGAUCACCCAUGUAGAAGGCACGAGCUGAU
[1]
  apparent Kd: 17.8 nM
[2]
  apparent Kd: 38.8 nM

## AACGAUCUAGGAUAUACAUGAGGAUCACCCAUGUAAGAGCCCGAACCGGGCUCCCUCUGUAGAAGGAGGUCAAA
[1]
  apparent Kd: 32.7 nM
[2]
  apparent Kd: 40.3 nM
